KCNQ1 inh – human KCNQ1 channel inhibition | P51787 | CHO-K1 KCNQ1, FluxOR thallium flux fluorescence; stronger effect = higher value | B-score at 10 µM | 310,000 compounds, 1.3% hits | AID 2642;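 active = compounds whose thallium flux B-score, printed positive for inhibition, exceeds three library SD while starting fluorescence stays within three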;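 note: channel opened by potassium depolarization with thallium stimulus after 20 min compound exposure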
KCNK3 block – human KCNK3 channel inhibition, primary screen. O14649. CHO-KCNK3 thallium flux, FluxOR fluorescence; stronger effect = lower value. 340,000 compounds, 0.84% hits. AID 602410. B-score at 10 µM;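 active = B-score under library mean minus 4 SD, starting fluorescence ratio at most library mean plus 5 SD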;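 note: more negative B-score means stronger inhibition of thallium flux through KCNK3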
KCNK9 inh – inhibitors of human KCNK9 two-pore domain potassium channel | Q9NPC2 | HEK293 KCNK9, FluxOR thallium flux fluorescence; stronger effect = lower value | B-score at 10 µM | 310,000 compounds, 1.2% hits | AID 488922;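 active = ratio B-score over 3 SD below the library mean, with starting fluorescence within 5 SD of its mean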;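 note: negative B-score means less thallium flux so channel inhibition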
KCNQ1 act – human KCNQ1 channel potentiation or activation; 310,000 compounds, 0.35% hits; CHO-K1 KCNQ1, thallium flux FluxOR fluorescence; stronger effect = higher value; B-score at 10 µM;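 active = fluorescence ratio B-score, a plate-corrected score, at least three library SD, with initial intensity B-score within 5 SD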
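Schedule – 37 °C overnight plating, 90-min dark dye load, 20-min compound pretreatment · System – stable KCNQ1 CHO-K1 line · Probe or stimulus – thallium- and potassium-containing depolarizing buffer · Measured by – kinetic FluxOR fluorescence, 10 s baseline plus 110 s post-stimulus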
hERG protect – hERG (human) protection from proarrhythmic block; 310,000 compounds, 0.51% hits; CHO-hERG, FluxOR thallium flux, dofetilide IC70 present; activation (rescue from dofetilide block), less the hit threshold, % at 10 µM;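 active = activation above the mean of controls blocked by dofetilide plus 5 SD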;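 note: thallium influx through hERG after potassium depolarization seen as dye fluorescence rise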
KCNQ1 block val – reconfirmed blocker of the human KCNQ1 potassium channel | shares compounds with KCNQ1 inh | KCNQ1 cell line, FluxOR thallium flux fluorescence | inhibition, % at 10 µM | 1,600 compounds, 93% hits;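 active = primary screen active, with duplicate mean exceeding buffer control mean plus 3 SD of buffer wells, cut at about 28% in these data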;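 note: 0% = buffer control ratio and 100% = XE991 inhibitor control ratio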
CHO KCNQ1 ctr – activity in parental CHO cells lacking KCNQ1. shares compounds with KCNQ1 inh. parental CHO-K1, FluxOR thallium flux fluorescence ratio; stronger effect = lower value; zero means no signal rise above baseline. fluorescence ratio (Tl flux) at 10 µM. 1,600 compounds, 21% hits;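 active = mean of duplicate thallium-flux fluorescence ratios in parental host cells more than 5 SD below the buffer control mean, cut at about 0.38 in these data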;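 note: ratio is peak minus minimum fluorescence divided by baseline fluorescence; actives read low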
KCNQ1 APC inh – blocks human KCNQ1 current in automated patch clamp | shares compounds with KCNQ1 inh | KCNQ1-CHO cells | calls only at 10 µM | 490 compounds, 20% hits | AID 624120;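 active = KCNQ1 current drop exceeding 3 SD of negative control wells, seen in both duplicate runs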;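 note: steady state current during a 2 s step from -80 to +40 mV; negative values mean current inhibition and positive values mean potentiation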
KCNQ2 spec – selectivity of KCNQ1 inhibitors: inhibition of rat KCNQ2 channel | 1,600 compounds, 71% hits | KCNQ2 cells, FluxOR thallium flux fluorescence | AID 651746 | inhibition, % at 10 µM | shares compounds with KCNQ1 inh;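 active = mean percent inhibition of the KCNQ2 thallium signal more than 5 SD above the buffer-only control wells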;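 note: KCNQ2 expressed in CHO cells; 0% = buffer control wells and 100% = XE-991 inhibitor control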
KCNQ1 KCNE1 spec – selectivity of KCNQ1 inhibitors: inhibition of human KCNQ1/KCNE1 channel. shares compounds with KCNQ1 inh. 1,600 compounds, 77% hits. KCNQ1/KCNE1 cells, FluxOR thallium flux fluorescence. inhibition, % at 10 µM. AID 652147;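 active = mean percent inhibition of duplicate wells above the buffer-only control mean plus 3 SD of those controls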;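 note: 0% = buffer only wells and 100% = XE-991 inhibitor control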
Target sequence (P51787 whole entry, looked up): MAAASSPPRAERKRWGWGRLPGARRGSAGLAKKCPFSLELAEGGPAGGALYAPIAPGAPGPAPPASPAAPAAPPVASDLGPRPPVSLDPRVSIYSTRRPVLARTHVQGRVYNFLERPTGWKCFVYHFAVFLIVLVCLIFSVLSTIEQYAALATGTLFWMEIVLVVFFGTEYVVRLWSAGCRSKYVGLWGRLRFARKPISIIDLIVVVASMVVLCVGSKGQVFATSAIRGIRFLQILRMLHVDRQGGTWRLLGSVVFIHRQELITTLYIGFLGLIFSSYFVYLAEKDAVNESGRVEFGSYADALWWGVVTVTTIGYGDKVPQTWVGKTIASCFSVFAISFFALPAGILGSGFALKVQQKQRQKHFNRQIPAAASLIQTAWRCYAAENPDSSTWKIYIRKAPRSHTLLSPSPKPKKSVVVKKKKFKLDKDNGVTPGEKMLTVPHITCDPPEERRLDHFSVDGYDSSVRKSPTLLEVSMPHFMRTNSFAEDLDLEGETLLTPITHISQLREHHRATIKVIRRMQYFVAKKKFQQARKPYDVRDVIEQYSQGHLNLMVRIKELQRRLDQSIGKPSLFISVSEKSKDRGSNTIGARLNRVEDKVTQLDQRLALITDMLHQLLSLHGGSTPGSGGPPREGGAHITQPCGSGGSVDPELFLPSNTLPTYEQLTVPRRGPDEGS
KCNK9 block conf – confirmation of human KCNK9 potassium channel inhibitors. inhibition, % at 10 µM. shares compounds with KCNK9 inh. 4,900 compounds, 43% hits. HEK293 KCNK9 cells, FluxOR thallium flux fluorescence;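 active = thallium signal inhibited by more than 5 SD of the compound-free buffer control wells, on both duplicate plates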;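 note: 0% = assay buffer control wells without compound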
Kir21 sel – tests whether KCNK9 modulators also affect mouse Kir2.1 | inhibition, % at 10 µM | Kir2.1 cells, FluxOR thallium flux fluorescence | AID 492993 | 4,900 compounds, 4% hits | shares compounds with KCNK9 inh;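 active = thallium signal drop more than 5 SD beyond the mean of the no-compound control wells, seen in both duplicate plates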;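 note: signal is fluorescence rise after thallium addition divided by baseline fluorescence; plate controls were assay buffer only for no effect and full block by chlorpromazine control for full effect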
KCNK9 uninduced – second counter-screen for KCNK9 modulators: effect in non-induced cells; shares compounds with KCNK9 inh; non-induced KCNK9-HEK293, FluxOR thallium flux; inhibition, % at 10 µM; 4,900 compounds, 40% hits;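 active = thallium signal drop beyond 5 SD of the untreated control mean, on both duplicate plates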;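 note: plate controls were buffer only IC0 wells for no effect and SID17386958 at its maximal inhibitory level for full effect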
KCNK3 confirm – confirmation of human KCNK3 two-pore domain potassium channel inhibitors | shares compounds with KCNK3 block | CHO-KCNK3 thallium flux, FluxOR fluorescence; 0% buffer, 100% carvedilol maximal block | ratio percent of control, % at 10 µM | 2,400 compounds, 99% hits | AID 651638;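 active = ratio percent of control, averaged over triplicates, above buffer control mean plus 5 SD, cut at about 64% in these data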;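 note: ratio is the fluorescence rise from min to max over baseline after thallium stimulus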
KCNK3 noninduced – counter-screen for KCNK3 inhibitors: effect in non-induced cells. non-induced KCNK3 parental cells, FluxOR thallium flux; stronger effect = lower value. 2,400 compounds, 40% hits. shares compounds with KCNK3 block. thallium flux ratio (lower = more inhibition) at 10 µM;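 active = thallium flux ratio, averaged over three wells, more than 5 SD below the buffer control mean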;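 note: host cells are CHO cells without KCNK3 induction; ratio is peak minus trough fluorescence over baseline then normalized to buffer controls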
* marks the source's active call; other numbers are inactive results; i = inactive; / = no result shown; + = active, no number. Hits are enriched below; roughly 3.1% of the tested compounds scored in any of these assays.

SMILES	KCNQ1 inh	KCNK3 block	KCNK9 inh	KCNQ1 act	hERG protect	KCNQ1 block val	CHO KCNQ1 ctr	KCNQ1 APC inh	KCNQ2 spec	KCNQ1 KCNE1 spec	KCNK3 confirm	KCNK3 noninduced	others
COC(=O)c1cc(=O)n(Cc2ccc(OC)cc2)c(=NCc2ccc(OC)cc2)s1	i	i	i	i	-14.7	/	/	/	/	/	/	/	KCNK9 block conf=i;Kir21 sel=i;KCNK9 uninduced=i
CCC1CCCCN1c1cc(C)nc2cc(-c3cccc(C)c3)nn12 (configuration not stated)	8*	-12.9*	i	i	-10.9	111.5*	0.438	i	103.3%*	83.0%*	113.7*	0.153*
CN(CCc1ccccc1)C(=O)c1ccc(NC(=O)Cc2ccc(NC(=O)C3CCCN(C(=O)C4CCCC4)C3)cc2)cc1 (configuration not stated)	/	i	/	/	/	/	/	/	/	/	/	/
CCOC(=O)c1c(-c2ccccc2)csc1NC(=O)CSc1nc(C)cc(C)n1	i	i	i	i	-9.9	/	/	/	/	/	/	/	KCNK9 block conf=i;Kir21 sel=i;KCNK9 uninduced=i
CCN(CC)S(=O)(=O)c1ccc2oc(SCc3ccc(F)cc3)nc2c1	9*	-11.1*	-8.71*	i	-12.2	82.5*	0.447	/	80.0%*	102.5%*	100.3*	i	KCNK9 block conf=36.0%*;Kir21 sel=i;KCNK9 uninduced=41.0%*
CCCn1c(=O)c(C(=O)NCCc2ccc(OC)c(OC)c2)c(O)c2ccccc21	9*	-10.6*	i	i	-3.0	79.5*	0.407	/	101.3%*	63.0%*	107.0*	0.159*
CCOC(=O)c1c(NC(=O)C(C)OC(=O)c2ccc(NC(=O)CC#N)cc2)sc2c1CCCC2 (configuration not stated)	8*	-9.11*	i	i	-11.7	104.5*	0.443	i	90.7%*	187.0%*	87.3*	0.143*
OCC[C@@H]1C[C@@H](O)[C@H](O)[C@]2(Cc3ccccc3O2)O1	i	i	i	i	-7.9	/	/	/	/	/	/	/
CCOc1ccc(CCNC(=O)c2ccc3c(=O)[nH]c4c(C(=O)NC(C)C)sc(=S)n4c3c2)cc1	15*	-8.97*	i	i	-27.1	156.5*	0.329*	/	97.0%*	+	108.3*	i
Cc1nc2ccc(S(=O)(=O)Nc3cccc(-c4nc5cccnc5s4)c3C)cc2s1	12*	-9.61*	i	i	-20.7	145.0*	0.324*	/	105.3%*	+	114.3*	i
COc1ccc(S(=O)(=O)N2CCCCCC2)cc1C(=O)OCc1cccc(OC)c1OC	i	i	i	i	-16.5	/	/	/	/	/	/	/

Bioassay records from PubChem.
